PMC8884033 (Journal of medicinal chemistry, 2021)
Values belong to the compound of their own block, whether it stands above or below them.

Assays:
recombinant human GALK1 [1] = target: T1, recombinant human GALK1 (Homo sapiens, UniProt P51570); experiment: GALK1 biochemical assay; settings: for fold improvement in potency compared to compound 2: ratio of GALK1 IC50 vs 2
[2] = Parallel artificial membrane permeability assay; assay type: in vitro ADME; settings: pH 7.4
Method in brief: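 Stirred double-sink PAMPA with a lipid/dodecane membrane designed to model GI passive permeability. Donor and acceptor both at pH 7.4. Test compound from 10 mM DMSO stock, diluted to 0.05 mM in pH 7.4 buffer (0.5% DMSO final). Permeation ran 30 min at room temperature with donor stirring. Donor and acceptor concentrations read by UV plate reader.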

mouse recombinant GALK1 [3] = target: T2, mouse recombinant GALK1 (Mus musculus, UniProt Q9R0N0); settings: read-out: IC50 against mouse recombinant GALK1; previously reported lead; cited from earlier work
recombinant human GALK1 [4] = target: T1, recombinant human GALK1; settings: read-out: IC50 against human recombinant GALK1; previously reported lead; cited from earlier work
GALK2 = settings: cited from earlier work
other kinases = experiment: KINOMEScan screen; assay type: binding; settings: KINOMEScan at 10 μM
[5] = test system: Fibroblasts derived from GALT-deficient patients; settings: primary fibroblast cells from patients with classic galactosemia; cited from earlier work
mouse recombinant GALK1 [6] = target: T2, mouse recombinant GALK1; experiment: GALK1 biochemical assay, mouse enzyme
[7] = Human liver microsome stability; assay type: in vitro ADME; settings: liver microsomes, pH 7.4
[8] = test system: Fibroblasts derived from GALT-deficient patients; experiment: Cellular Gal-1P accumulation assay after galactose challenge; assay type: cell-based, human; settings: at 3 μM, patient fibroblasts
Method in brief: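 GALT-deficient patient fibroblasts kept in galactose-free DMEM with 10% FBS. Inhibitor added at set concentrations for 2 to 4 h at 37 °C. Galactose then added to 0.05% for a 4 h challenge. Cells PBS-washed twice and lysed in ice-cold hypotonic buffer (25 mM Tris-HCl pH 7.4, 25 mM NaCl, 0.5 mM EDTA, protease inhibitors). Lysate needle-sheared, then spun 16,000g for 20 min at 4 °C. Gal-1P measured by alkaline phosphatase-coupled method and normalized to protein.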

[9] = Mouse pharmacokinetic studies; assay type: in vivo, CD1 mice
Method in brief: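 Fed CD1 mice, 6–8 weeks old, ~25–30 g. Given single IP (50 mpk), PO (30 mpk) or IV doses as solutions in 5% NMP/25% PEG 300/70% of 15% w/w Kolliphor HS 15 in water (5, 3 and 0.6 mg/mL for IP, PO and IV). Heart-puncture blood taken into heparin-Na from 3 mice per time, 5 min–24 h. Plasma analysed by LC/MS/MS. Once-daily cageside observations.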

[10] = male, CD1, mouse, plasma, iv, 3 mg/kg

T1 sequence (P51570 whole entry): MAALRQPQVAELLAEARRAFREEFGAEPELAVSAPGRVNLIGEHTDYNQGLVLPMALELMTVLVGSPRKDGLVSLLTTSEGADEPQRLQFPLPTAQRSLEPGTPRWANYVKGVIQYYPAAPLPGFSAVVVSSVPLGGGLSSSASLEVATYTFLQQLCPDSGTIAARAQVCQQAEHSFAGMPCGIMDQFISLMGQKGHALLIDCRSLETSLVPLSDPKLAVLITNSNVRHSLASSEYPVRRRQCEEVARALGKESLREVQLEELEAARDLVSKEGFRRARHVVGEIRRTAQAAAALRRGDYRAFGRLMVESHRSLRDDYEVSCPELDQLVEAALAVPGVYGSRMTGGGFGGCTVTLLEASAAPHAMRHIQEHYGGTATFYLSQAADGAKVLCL
T2 sequence (Q9R0N0 whole entry): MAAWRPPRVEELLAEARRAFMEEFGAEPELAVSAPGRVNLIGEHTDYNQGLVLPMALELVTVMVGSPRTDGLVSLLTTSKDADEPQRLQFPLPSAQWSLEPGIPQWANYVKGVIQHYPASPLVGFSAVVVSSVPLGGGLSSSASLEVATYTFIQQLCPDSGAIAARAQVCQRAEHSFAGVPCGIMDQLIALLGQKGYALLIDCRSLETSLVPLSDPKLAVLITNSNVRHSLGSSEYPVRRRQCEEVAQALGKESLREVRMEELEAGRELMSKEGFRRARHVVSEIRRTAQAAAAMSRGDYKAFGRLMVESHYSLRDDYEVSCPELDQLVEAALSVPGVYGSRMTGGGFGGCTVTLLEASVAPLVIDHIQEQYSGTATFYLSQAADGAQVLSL

Compound: CC1=C(C(=O)Nc2cc(C(=O)O)ccn2)C(c2ccccc2Cl)N=C(Nc2nc3cccc(N)c3o2)N1 (centres unmarked) [Compound 53, 2-(2-((7-Aminobenzo[d]oxazol-2-yl)amino)-4-(2-chlorophenyl)-6-methyl-1,4-dihydropyrimidine-5-carboxamido)isonicotinic Acid]
biochemical potency against GALK1 (recombinant human GALK1 [1]): submicromolar
fold potency improvement over 35 (recombinant human GALK1 [1]; ratio of GALK1 IC50 vs 35): 5 fold

Compound: CC1=C(C(=O)Nc2cccc(C(=O)O)c2)C(c2ccccc2Cl)N=C(Nc2nc3ccccc3o2)N1 (centres unmarked) [Compound 15, 3-(2-(Benzo[d]oxazol-2-ylamino)-4-(2-chlorophenyl)-6-methyl-1,4-dihydropyrimidine-5-carboxamido)benzoic Acid]
fold improvement in potency compared to compound 2 (recombinant human GALK1 [1]): > 5 fold

Compound: CC1=C(C(=O)NCc2cnn(C)c2)C(c2ccc(C)cc2Cl)N=C(Nc2nc3cccc(N)c3o2)N1 (centres unmarked) [Compound 67, 2-((7-aminobenzo[d]oxazol-2-yl)amino)-4-(2-chloro-4-methylphenyl)-6-methyl-N-((1-methyl-1H-pyrazol-4-yl)methyl)-1,4-dihydropyrimidine-5-carboxamide]
Papp at 30 min, 0.05 mM ([2]; PAMPA): 315 ×10⁻⁶ cm/s

Compound: O=C1CCCC2=C1C(c1[nH]ncc1Cl)N=C(Nc1nc3ccccc3o1)N2 (centres unmarked) [Compound 1]
IC50 (mouse recombinant GALK1 [3]): 13.7 µM
IC50 (recombinant human GALK1 [4]): 7.69 µM
activity against GALK2 (GALK2): inactive
cross-reactivity against other kinases (other kinases): negligible cross-reactivity
effect on gal-1P levels [5]: lowered gal-1P levels

Compound: CC1=C(C(=O)NCc2cn(C)cn2)C(c2ccccc2Cl)N=C(Nc2nc3ccccc3o2)N1 (centres unmarked) [Compound 32, 2-(Benzo[d]oxazol-2-ylamino)-4-(2-chlorophenyl)-6-methyl-N-((1-methyl-1H-imidazol-4-yl)methyl)-1,4-dihydropyrimidine-5-carboxamide]
fold improvement in potency compared to compound 2 (recombinant human GALK1 [1]): 7–9 fold

Compound: CC1=C(C(=O)NCc2ccc(C(=O)O)cc2)C(c2ccccc2Cl)N=C(Nc2nc3ccccc3o2)N1 (centres unmarked) [Compound 25, 4-((2-(Benzo[d]oxazol-2-ylamino)-4-(2-chlorophenyl)-6-methyl-1,4-dihydropyrimidine-5-carboxamido)methyl)benzoic Acid]
fold better than 24 (recombinant human GALK1 [1]; GALK1 IC50 vs 24): 2 fold

Compound: CC1=C(C(=O)Nc2ccc(C(=O)O)cc2)C(c2ccccc2Cl)N=C(Nc2nc3ccccc3o2)N1 (centres unmarked) [Compound 16, 4-(2-(Benzo[d]oxazol-2-ylamino)-4-(2-chlorophenyl)-6-methyl-1,4-dihydropyrimidine-5-carboxamido)benzoic Acid]
fold improvement in potency compared to compound 2 (recombinant human GALK1 [1]): > 5 fold

Compound: CC1=C(C(=O)Nc2cc(C(=O)O)ccn2)C(c2ccccc2Cl)N=C(Nc2nc3ccc(F)cc3o2)N1 (centres unmarked) [Compound 38, 2-(4-(2-Chlorophenyl)-2-((6-fluorobenzo[d]oxazol-2-yl)amino)-6-methyl-1,4-dihydropyrimidine-5-carboxamido)isonicotinic Acid]
biochemical potency against GALK1 (recombinant human GALK1 [1]): submicromolar

Compound: CC1=C(C(=O)Nc2cc(C(=O)O)ccn2)C(c2ccccc2Cl)N=C(Nc2nc3ccccc3o2)N1 (centres unmarked) [Compound 35, 2-(2-(Benzo[d]oxazol-2-ylamino)-4-(2-chlorophenyl)-6-methyl-1,4-dihydropyrimidine-5-carboxamido)isonicotinic Acid]
fold improvement in potency compared to compound 2 (recombinant human GALK1 [1]): 10 fold

Compound: CC1=C(C(=O)NCc2cnn(C)c2)C(c2ccccc2Cl)N=C(Nc2nc3ccccc3o2)N1 (centres unmarked) [Compound 33, 2-(Benzo[d]oxazol-2-ylamino)-4-(2-chlorophenyl)-6-methyl-N-((1-methyl-1H-pyrazol-4-yl)methyl)-1,4-dihydropyrimidine-5-carboxamide]
fold improvement in potency compared to compound 2 (recombinant human GALK1 [1]): 7–9 fold

More lines, main results first:

PAMPA [2]: 407 10^−6 cm/s
Compound: CCn1cc(CNC(=O)C2=C(C)NC(Nc3nc4ccc(F)c(N)c4o3)=N[C@@H]2c2ccc(C)cc2Cl)cn1 [Compound (S)-70, (S)-2-((7-Amino-6-fluorobenzo[d]oxazol-2-yl)amino)-4-(2-chloro-4-methylphenyl)-N-((1-ethyl-1H-pyrazol-4-yl)methyl)-6-methyl-1,4-dihydropyrimidine-5-carboxamide]

PAMPA [2]: 410 10^−6 cm/s
mouse GALK1 inhibition (mouse recombinant GALK1 [6]): submicromolar
fold improvement in GALK1 inhibition over 69 (recombinant human GALK1 [1]; 6′-F vs des-fluoro 69): 4 fold
Compound: CCn1cc(CNC(=O)C2=C(C)NC(Nc3nc4ccc(F)c(N)c4o3)=NC2c2ccc(C)cc2Cl)cn1 (centres unmarked) [Compound 70, 2-((7-Amino-6-fluorobenzo[d]oxazol-2-yl)amino)-4-(2-chloro-4-methylphenyl)-N-((1-ethyl-1H-pyrazol-4-yl)methyl)-6-methyl-1,4-dihydropyrimidine-5-carboxamide]

PAMPA [2]: 485 10^−6 cm/s
mouse GALK1 inhibition (mouse recombinant GALK1 [6]): submicromolar
half-life at 1 μM [7]: 47 min
time up to which plasma concentrations stay above 1 μM ([9]; IP, single 50 mg/kg dose): ~ 7 h
time after which compound levels are below LLQ ([9]; IV, 3 mpk, plasma): 2 h
clearance at 24 h [9, 10]: 19.9 mL/min/kg
half-life [9, 10]: ~24 min
Compound: CC1=C(C(=O)NCc2cnn(C)c2)C(c2ccc(C)cc2Cl)N=C(Nc2nc3ccc(F)c(N)c3o2)N1 (centres unmarked) [Compound 68, 2-((7-Amino-6-fluorobenzo[d]oxazol-2-yl)amino)-4-(2-chloro-4-methylphenyl)-6-methyl-N-((1-methyl-1H-pyrazol-4-yl)methyl)-1,4-dihydropyrimidine-5-carboxamide]
gal-1P/protein levels [8]: ~ 50 % of control

PAMPA [2]: 661 10^−6 cm/s
Compound: CC1=C(C(=O)NCc2cnn(C)c2)[C@H](c2ccc(C)cc2Cl)N=C(Nc2nc3cccc(N)c3o2)N1 [Compound (R)-67, (R)-2-((7-Aminobenzo[d]oxazol-2-yl)amino)-4-(2-chloro-4-methylphenyl)-6-methyl-N-((1-methyl-1H-pyrazol-4-yl)methyl)-1,4-dihydropyrimidine-5-carboxamide]

PAMPA [2]: 773 10^−6 cm/s
mouse GALK1 inhibition (mouse recombinant GALK1 [6]): submicromolar
fold more potent than the (S)-enantiomer (recombinant human GALK1 [1]; (R) vs (S) enantiomer at C4): 18 fold
Compound: CCn1cc(CNC(=O)C2=C(C)NC(Nc3nc4ccc(F)c(N)c4o3)=N[C@H]2c2ccc(C)cc2Cl)cn1 [Compound (R)-70, (R)-2-((7-Amino-6-fluorobenzo[d]oxazol-2-yl)amino)-4-(2-chloro-4-methylphenyl)-N-((1-ethyl-1H-pyrazol-4-yl)methyl)-6-methyl-1,4-dihydropyrimidine-5-carboxamide]

PAMPA [2]: 632 10^−6 cm/s
Compound: CCn1cc(CNC(=O)C2=C(C)NC(Nc3nc4cccc(N)c4o3)=NC2c2ccc(C)cc2Cl)cn1 (centres unmarked) [Compound 69, 2-((7-Aminobenzo[d]oxazol-2-yl)amino)-4-(2-chloro-4-methylphenyl)-6-methyl-N-((1-ethyl-1H-pyrazol-4-yl)methyl)-1,4-dihydropyrimidine-5-carboxamide]
